In ChEMBL document CHEMBL1145333, “Low molecular weight activated protein C inhibitors as a potential treatment for hemophilic disorders” (J Med Chem, 2006):
pIC50: −log10 of the molar value.

Assays:
[1] = target: Vitamin K-dependent protein C (Homo sapiens, UniProt P04070); experiment: Inhibition of human aPC
Prothrombin = Prothrombin (Homo sapiens, UniProt P00734); experiment: Inhibition of human thrombin activity
In short: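 Thrombin counterscreen using its natural substrate, fibrinogen. Result expressed as an IC50.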

Homo sapiens [2] = organism: Homo sapiens; experiment: Increase in thrombin generation in human moderate hemophilia A platelet poor plasma by thrombogram assay at 10 uM; assay type: functional; details: in the assay text read “10 nM” for “10 uM”
In short: (§1)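 Calibrated automated thrombogram in human moderate hemophilia A platelet-poor plasma (FVIII < 5%). Thrombin generation triggered via the intrinsic coagulation pathway. Inhibitor incubated in the plasma at 10 and 20 nM alongside a 0 nM control. Read-out is the thrombin generation curve and its peak thrombin level (nM).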

Homo sapiens [3] = organism: Homo sapiens; experiment: Increase in thrombin generation in human moderate hemophilia A pooled poor platelet plasma by thrombogram assay at 20 uM; assay type: functional; details: in the assay text read “20 nM” for “20 uM”; in short: as §1
Homo sapiens [4] = organism: Homo sapiens; experiment: Increase in thrombin generation in human severe hemophilia A pooled poor platelet plasma at 20 nM relative to control by thrombogram assay

Sequence of Vitamin K-dependent protein C (P04070 43-197 limits assumed): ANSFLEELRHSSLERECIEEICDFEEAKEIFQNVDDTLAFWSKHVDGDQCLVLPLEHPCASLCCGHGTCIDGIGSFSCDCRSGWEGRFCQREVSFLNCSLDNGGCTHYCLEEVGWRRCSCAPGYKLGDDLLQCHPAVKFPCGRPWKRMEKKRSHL
Sequence of Vitamin K-dependent protein C (P04070 212-461 limits assumed): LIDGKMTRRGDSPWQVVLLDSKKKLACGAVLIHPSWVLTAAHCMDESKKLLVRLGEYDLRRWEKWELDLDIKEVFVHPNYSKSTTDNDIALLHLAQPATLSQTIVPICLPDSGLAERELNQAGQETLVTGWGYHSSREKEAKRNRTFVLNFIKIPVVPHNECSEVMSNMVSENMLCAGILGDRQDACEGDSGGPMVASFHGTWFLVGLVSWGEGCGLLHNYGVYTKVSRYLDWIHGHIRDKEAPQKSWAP

N=C(N)c1ccc(CNC(=O)C2(NC(=O)[C@@H](CC3CCCCC3)NCC(=O)O)Cc3ccccc3C2)cc1 was tested, and the pIC50 [1] was 7.00 and the pIC50 (Prothrombin) was 5.90.
In the case of CC(C)[C@@H](NCC(=O)O)C(=O)N[C@H](C(=O)NCc1ccc(C(=N)N)cc1)C(c1ccccc1)c1ccccc1, the pIC50 [1] was < 4.48.
For CC(C)[C@@H](NCC(=O)O)C(=O)N[C@@H](Cc1ccccc1)C(=O)NCc1ccc(C(=N)N)cc1, the pIC50 [1] was 6.15 and the pIC50 (Prothrombin) was 4.87.
Work on CC[C@@H](NCC(=O)O)C(=O)NC1(C(=O)NCc2ccc(C(=N)N)cc2)Cc2ccccc2C1 yielded a pIC50 [1] of 5.69 and a pIC50 (Prothrombin) of 3.52.
In the case of CC(C)(C)[C@@H](NCC(=O)O)C(=O)NC1(C(=O)NCc2ccc(C(=N)N)cc2)Cc2ccccc2C1, the pIC50 [1] was 5.42 and the pIC50 (Prothrombin) was 3.52.
In the case of CC(C)[C@@H](NCC(=O)O)C(=O)NC1(C(=O)NCc2ccc(C(=N)N)cc2)Cc2cc3ccccc3cc2C1, the pIC50 [1] was 5.03 and the pIC50 (Prothrombin) was < 3.52.
Compound N=C(N)c1ccc(CNC(=O)C2(NC(=O)[C@@H](Cc3ccccc3)NCC(=O)O)Cc3ccccc3C2)cc1 has a pIC50 [1] of 4.95 and a pIC50 (Prothrombin) of 5.00.
N=C(N)c1ccc(CNC(=O)C2(NC(=O)[C@@H](NCC(=O)O)C3CCCCC3)Cc3ccccc3C2)cc1 was tested, and the pIC50 [1] was < 4.48 and the pIC50 (Prothrombin) was < 4.48.
N=C(N)c1ccc(CNC(=O)C2(NC(=O)CNCC(=O)O)Cc3ccccc3C2)cc1 was tested, and the pIC50 [1] was < 4.48 and the pIC50 (Prothrombin) was 4.00.
N=C(N)c1ccc(CNC(=O)C2(NC(=O)[C@H](NCC(=O)O)C3CCCCC3)Cc3ccccc3C2)cc1 gave an Activity (Homo sapiens [2]) of 160 nM, an Activity (Homo sapiens [3]) of 160 nM and a pIC50 (Prothrombin) of 4.33. For the same compound, the Activity (Homo sapiens [4]) was 201 nM.
CC(C)[C@@H](NCC(=O)O)C(=O)NC1(C(=O)NCc2ccc(C(=N)N)cc2)Cc2cccc3cccc(c23)C1 was tested, and the pIC50 [1] was 6.37 and the pIC50 (Prothrombin) was < 3.52.
In the case of CCC(C)[C@@H](NCC(=O)O)C(=O)NC1(C(=O)NCc2ccc(C(=N)N)cc2)Cc2ccccc2C1 (some centres undefined), the pIC50 [1] was 5.95 and the pIC50 (Prothrombin) was 4.07.
With CC(C)[C@@H](NCC(=O)O)C(=O)NC1(C(=O)NCc2ccc(C(=N)N)cc2)Cc2ccc3ccccc3c2C1 (some centres undefined) the pIC50 [1] was 6.60 and the pIC50 (Prothrombin) was 6.11.
With CC(C)(NCC(=O)O)C(=O)NC1(C(=O)NCc2ccc(C(=N)N)cc2)Cc2ccccc2C1 the pIC50 [1] was 4.36 and the pIC50 (Prothrombin) was < 3.52.
In the case of N=C(N)c1ccc(CNC(=O)C2(NC(=O)C3(NCC(=O)O)CCCC3)Cc3ccccc3C2)cc1, the pIC50 [1] was 4.28 and the pIC50 (Prothrombin) was 5.36.
C[C@@H](NCC(=O)O)C(=O)NC1(C(=O)NCc2ccc(C(=N)N)cc2)Cc2ccccc2C1 gave a pIC50 [1] of 5.04 and a pIC50 (Prothrombin) of 4.48.
For CC(C)C[C@@H](NCC(=O)O)C(=O)NC1(C(=O)NCc2ccc(C(=N)N)cc2)Cc2ccccc2C1, the pIC50 [1] was 6.12 and the pIC50 (Prothrombin) was < 4.48.
With CC(C)[C@@H](NCC(=O)O)C(=O)NC1(C(=O)NCc2ccc(C(=N)N)cc2)Cc2ccccc2-c2ccccc2C1 the pIC50 [1] was 4.90 and the pIC50 (Prothrombin) was < 3.52.
With COc1cc2c(cc1OC)CC(NC(=O)[C@H](NCC(=O)O)C(C)C)(C(=O)NCc1ccc(C(=N)N)cc1)C2 the pIC50 [1] was 4.96 and the pIC50 (Prothrombin) was < 4.48.
CC(C)[C@@H](NCC(=O)O)C(=O)N[C@H](C(=O)NCc1ccc(C(=N)N)cc1)C1Cc2ccccc2C1 was tested, and the pIC50 [1] was 6.46 and the pIC50 (Prothrombin) was < 4.48.
CC(C)[C@@H](NCC(=O)O)C(=O)NC1(C(=O)NCc2ccc(C(=N)N)cc2)Cc2ccccc2C1 was tested, and the pIC50 [1] was 6.10 and the pIC50 (Prothrombin) was < 3.52.
Work on CC(C)[C@@H](NCC(=O)O)C(=O)NC1(C(=O)NCc2ccc(C(=N)N)cc2)Cc2ccncc2C1 (some centres undefined) yielded a pIC50 [1] of 5.77 and a pIC50 (Prothrombin) of 4.00.
CC(C)[C@@H](NCC(=O)O)C(=O)NC1(C(=O)NCc2ccc(C(=N)N)cc2)Cc2cccnc2C1 (single isomer, unassigned; diastereomer 1) showed a pIC50 [1] of 5.97 and a pIC50 (Prothrombin) of 3.52.
In the case of CC(C)[C@@H](NCC(=O)O)C(=O)NC1(C(=O)NCc2ccc(C(=N)N)cc2)Cc2cccnc2C1 (single isomer, unassigned; diastereomer 2), the pIC50 [1] was 5.94 and the pIC50 (Prothrombin) was 3.52.
